Source: ChEMBL document CHEMBL3992510, “Urea Derivatives of 2-Aryl-benzothiazol-5-amines: A New Class of Potential Drugs for Human African Trypanosomiasis” (J Med Chem, 2017)
The source made the active and inactive calls. The calls are words filed in the database; no cut-off is given here.

Assays:
[1] = test system: Trypanosoma brucei brucei; test: Anti-parasitic activity against Trypanosoma brucei brucei TREU667 infected in mouse assessed as reduction in parasitemia at 50 mg/kg, bid administered via oral gavage on day 21 to 30 post infection measured on day 180 by microscopic method; assay type: functional, organism-based
In short: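 Groups of five mice are infected on day 0 with 1 × 10^4 parasites to give a chronic infection. From day 21, mice receive 50 mg/kg orally b.i.d. for 10 days (20 doses) in 200 μL of 60% Phosal 53 MCT/30% PEG400/10% EtOH; a vehicle-only group runs alongside. Tail blood slides are examined microscopically until 180 days postinfection. Three mice are sampled before dose 15 and at 1 and 6 h after.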

[2] = Drug level in mouse brain at 50 mg/kg, po administered as single dose via gavage measured at 8 hrs post dose by liquid chromatography/tandem mass spectrometric analysis; assay type: ADME, organism-based; settings: read-out: Drug uptake
In short: (§1)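 Single 50 mg/kg oral dose in DMSO (5%), Tween 80 (7%), EtOH (3%) in 0.9% saline; groups of three mice killed at 1, 4, 8 and 24 h. Plasma separated by brief centrifugation; brain homogenised in acetonitrile; both assayed by LC-MS/MS, brain values corrected for 3% v/w blood content. Mean ± SEM of 3 mice; plasma LLQ 0.010 μM.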

[3] = Drug level in Swiss-Webster mouse plasma infected with Trypanosoma brucei brucei TREU667 at 50 mg/kg, po bid administered via gavage for 10 days starting from 21 days post infection measured at 1 hr post last dose; assay type: ADME, organism-based
[4] = Drug level in mouse plasma at 50 mg/kg, po administered as single dose via gavage measured at 24 hrs post dose by liquid chromatography/tandem mass spectrometric analysis; assay type: ADME, organism-based; in short: as §1
[5] = Drug level in mouse brain at 50 mg/kg, po administered as single dose via gavage measured at 1 hr post dose by liquid chromatography/tandem mass spectrometric analysis; assay type: ADME, organism-based; settings: read-out: Drug uptake; in short: as §1
[6] = Drug level in mouse brain at 5 mg/kg, ip administered as single dose measured at 1 hr post dose by liquid chromatography/tandem mass spectrometric analysis; assay type: ADME, organism-based; settings: read-out: Drug uptake
In short: (§2)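 Single ip dose of 5 mg/kg in 5% DMSO/7% Tween 80/3% EtOH in 0.9% saline, three mice per compound (six for one compound). At 1 h, plasma is separated by centrifugation and brain homogenized in acetonitrile. Both are quantified by LC-MS/MS, with brain corrected for 3% v/w blood. Brain/plasma ratio is reported as mean ± SEM.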

[7] = Cmax in mouse brain at 50 mg/kg, po administered as single dose via gavage by liquid chromatography/tandem mass spectrometric analysis; assay type: ADME, organism-based; parameters: dose 50 mg/kg, route oral
In short: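 Time course after a single 50 mg/kg oral dose in 5% DMSO/7% Tween 80/3% EtOH in 0.9% saline. Mice are sacrificed in groups of three at 1, 4, 8 and 24 h. Plasma is separated by centrifugation and brain homogenized in acetonitrile, both measured by LC-MS/MS. Brain values are corrected for 3% v/w blood. Lower limit of quantitation 0.010 μM. Values are means ± SEM.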

[8] = Drug level in mouse brain at 50 mg/kg, po administered as single dose via gavage measured at 4 hrs post dose by liquid chromatography/tandem mass spectrometric analysis; assay type: ADME, organism-based; settings: read-out: Drug uptake; in short: as §1
[9] = test system: Trypanosoma brucei rhodesiense; test: Antiparasitic activity against Trypanosoma brucei rhodesiense STIB900 infected in Swiss-Webster mouse assessed as reduction in parasitemia at 50 mg/kg, po bid administered via gavage from day 2 to 5 post infection measured on day 60 by microscopic method; assay type: functional, organism-based
In short: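 Female Swiss-Webster (ND4 outbred) mice, 6–8 weeks old, five per group, are infected on day 0 with 1 × 10^4 parasites. Dosing is 50 mg/kg by oral gavage every 12 h on days 2–5 (eight doses) in 200 μL of 5% DMSO/7% Tween 80/3% EtOH in 0.9% saline. Tail blood is examined microscopically for 60 days, and mice become parasitemic are euthanized. Three mice are sampled before dose 7 and at 1 and 6 h after for plasma levels.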

[10] = Selectivity index, ratio of EC50 for human CRL8155 cells to EC50 for Trypanosoma brucei brucei BF427; assay type: toxicity; settings: read-out: Ratio EC50
[11] = Selectivity index, ratio of EC50 for human HepG2 cells to EC50 for Trypanosoma brucei brucei BF427; assay type: toxicity; settings: read-out: Ratio EC50
[12] = AUC (0 to infinity) in mouse at 50 mg/kg, po administered as single dose via gavage as 60% phosal 53 MCT/30% PEG400/10% EtOH formulation by liquid chromatography/tandem mass spectrometric analysis; assay type: ADME, organism-based; parameters: dose 50 mg/kg, time infinity, route oral; settings: in vivo
In short: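 Single oral gavage dose of 50 mg/kg to groups of three mice, vehicle as in the line. Tail blood of 40 μL is taken into heparinized capillaries at time points out to as much as 32 h. It is spotted on dried-blood cards and quantified by LC-MS/MS. Values are means ± SEM of three mice.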

[13] = Drug level in mouse plasma at 5 mg/kg, ip administered as single dose measured at 1 hr post dose by liquid chromatography/tandem mass spectrometric analysis; assay type: ADME, organism-based; in short: as §2
[14] = Drug level in mouse plasma at 50 mg/kg, po administered as single dose via gavage measured at 4 hrs post dose by liquid chromatography/tandem mass spectrometric analysis; assay type: ADME, organism-based; in short: as §1
[15] = Stability in mouse liver microsomes assessed as compound remaining at 1.5 uM in presence of NADPH measured after 60 mins by liquid chromatography/tandem mass spectrometric analysis; assay type: ADME, microsome; settings: read-out: Stability
In short: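 Pooled liver microsomes (0.5 mg/mL) are preincubated 5 min at 37 °C in 0.16 M KH2PO4 with 1 mM NADPH, then test compound is added at 1.5 μM. Aliquots are quenched with 4 volumes of acetonitrile at 0, 5, 10, 15, 30 and 60 min and analyzed by LC-MS/MS. Percent remaining at 5 or 60 min is given when t1/2 is outside the 5–60 min range. Controls: testosterone, dextromethorphan.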

Plasma [16] = test: Drug level in Swiss-Webster mouse plasma infected with Trypanosoma brucei rhodesiense STIB900 at 50 mg/kg, po bid administered via gavage for 4 days starting from 2 days post infection measured on day 3 prior to dose 7; assay type: ADME, organism-based; settings: in vivo
In short: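 Female Swiss-Webster mice (ND4 outbred, 6−8 weeks), groups of five, infected day 0 with 1 × 10^4 T. b. rhodesiense STIB900; 50 mg/kg oral gavage every 12 h days 2−5 (eight doses) in 200 μL DMSO 5%, Tween 80 7%, EtOH 3% in 0.9% saline. Tail blood from 3 mice before dose 7, then 1 and 6 h post-dose, spotted on cards, LC-MS/MS.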

Plasma [17] = test: Drug level in Swiss-Webster mouse plasma infected with Trypanosoma brucei brucei TREU667 at 50 mg/kg, po bid administered via gavage for 10 days starting from 21 days post infection measured on day 7 prior to dose 15; assay type: ADME, organism-based; settings: in vivo
In short: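 Groups of five mice given 1 × 10^4 T. b. brucei TREU667 on day 0; from day 21, 50 mg/kg oral gavage every 12 h for 10 d (20 doses) in 200 μL Phosal 53 MCT (60%), PEG400 (30%), EtOH (10%). Tail blood drawn from 3 mice before dose 15 and 1 and 6 h after it, spotted on cards, LC-MS/MS.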

HepG2 = test: Cytotoxicity against human HepG2 cells assessed as growth inhibition after 48 hrs by Alamar blue assay; assay type: cell-based; settings: Homo sapiens, HepG2, 48 h
In short: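 CRL-8155 lymphoblasts or HepG2 hepatocellular carcinoma cells are exposed 48 h to serial compound dilutions in quadruplicate. Growth is read with Alamar Blue, and 50% and 90% inhibitory concentrations come from nonlinear regression. Quinacrine is the control.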

O=C(Nc1ccc2sc(-c3ccc(F)c(F)c3)nc2c1)N1CC[C@H](F)C1
Activity [1]: Active
concentration at 8 h [2]: 48.1 µM
concentration at 1 h [3]: 23.1 µM
concentration at 24 h [4]: 0.01 µM
concentration at 1 h [5]: 38.2 µM
concentration at 1 h [6]: 9.07 µM
Cmax [7]: 54.8 µM
concentration at 4 h [8]: 45.2 µM
Activity [9]: Active
selectivity ratio [10]: > 1440
selectivity ratio [11]: > 1440
AUC(0-inf) [12]: 245 µM·h
concentration at 1 h [13]: 2.27 µM
concentration at 4 h [14]: 10.2 µM
remaining at 1 h, 1.5 µM [15]: 73%
concentration (Plasma [16]): 9.1 µM
concentration (Plasma [17]): 15.8 µM
EC50 (HepG2): > 50 µM
